The text below walks through data of ChEMBL document CHEMBL1141224, “Parallel solution-phase and microwave-assisted synthesis of new S-DABO derivatives endowed with subnanomolar anti-HIV-1 activity” (J Med Chem, 2005).

Active and inactive are the calls of the source. No cut-off for these calls is given here.

Assay [1] concerns Human immunodeficiency virus type 1 reverse transcriptase (Human immunodeficiency virus 1), Q72547 [Y181I]. Description: Inhibition of Y181I mutant HIV1 reverse transcriptase by [3H]dTTP poly(rA)/oligo(dT) incorporation at 400 uM. The method, boiled down: (§1)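 RNA-dependent DNA polymerase assay of recombinant RT at 5–10 nM. Template: poly(rA)/oligo(dT) (0.3 μM 3'-OH ends) with 10 μM [3H]-dTTP. Run 10 min at 37 °C with increasing inhibitor. TCA-precipitated product was counted on GF/C filters. Highest concentration tested was 400 μM.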

Assay [2] has as its system Human immunodeficiency virus 1. Put plainly: Antiviral activity against wild type HIV1 NL4-3 infected MT4 cells by MTT method. It counts as functional, organism-based. The settings on record: Human immunodeficiency virus 1, NL4-3, MT4. The method, boiled down: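 MT-4 lymphoid cells infected with HIV-1 NL4-3 in the presence of graded drug concentrations. Viable cells counted by MTT colorimetric assay at day 5 post-infection. EC50 is the concentration protecting 50% of cells from HIV-induced death. Mean of at least two experiments.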
(In general: Tetrazolium assays rely on reduction of a dye to a coloured formazan, in cell work by metabolically active cells.)

The subject of assay [3] is Human immunodeficiency virus 1. Put plainly: Antiviral activity against HIV1 K103N mutant strain infected MT4 cells by MTT method at 62 uM. It counts as functional. Particulars: Human immunodeficiency virus 1, K103N. The method, boiled down: (§2)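 MT-4 cells infected with the mutant HIV-1 strain and treated with compound. Viable cells were measured by MTT colorimetric assay on day 5 post-infection. The value is the percent inhibition of HIV-induced cell death at the stated micromolar concentration. Values are the mean of at least two experiments.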

The test system of assay [4] is Human immunodeficiency virus 1. Put plainly: Antiviral activity against HIV1 Y188L mutant strain infected MT4 cells by MTT method. Particulars: for EC50: Human immunodeficiency virus 1, Y188L, MT4. It counts as functional, organism-based.
Assay [5] deals with MT4. Description: Cytotoxicity against MT4 cells by MTT method. Particulars: Homo sapiens. Type of assay: functional. The method, boiled down:
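Mock-infected MT-4 cells exposed to graded drug concentrations. Viability assessed by MTT colorimetric method at day 5. CC50 is the concentration causing 50% death of noninfected cells. Mean of at least two experiments.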

In assay [6] the test system is Human immunodeficiency virus 1. Put plainly: Antiviral activity against HIV1 IRLL98 mutant strain infected MT4 cells by MTT method. Type of assay: functional, organism-based. Particulars: Human immunodeficiency virus 1, IRLL98, MT4. The method, boiled down: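 MT-4 cells infected with the HIV-1 mutant strain, or mock-infected for cytotoxicity, in the presence of a range of drug concentrations. Viable cells were counted by MTT colorimetric assay on day 5 post-infection. EC50 is the concentration that blocks 50% of HIV-induced cell death. Values are the mean of at least two experiments. IRLL98 carries RT mutations K101Q, Y181C and G190A, plus NRTI mutations.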

For assay [7], the system named is Human immunodeficiency virus type 1 reverse transcriptase (Human immunodeficiency virus 1), Q72547 [K103N]. Put plainly: Inhibition of K103N mutant HIV1 reverse transcriptase by [3H]dTTP poly(rA)/oligo(dT) incorporation at 400 uM. The method, boiled down: as §1
In assay [8] the target is Human immunodeficiency virus type 1 reverse transcriptase (Human immunodeficiency virus 1) (UniProt Q72547).
In assay [9] the test system is Human immunodeficiency virus type 1 reverse transcriptase (Human immunodeficiency virus 1), Q72547 [K103N].
For assay [10], the system named is Human immunodeficiency virus 1. Put plainly: Antiviral activity against HIV1 K103N mutant strain infected MT4 cells by MTT method. Type of assay: functional, organism-based. Particulars: Human immunodeficiency virus 1, K103N.
Assay [11] relates to Human immunodeficiency virus type 1 reverse transcriptase (Human immunodeficiency virus 1), Q72547 [Y181I].
The target of assay [12] is Human immunodeficiency virus type 1 reverse transcriptase (Human immunodeficiency virus 1) (UniProt Q72547). Put plainly: Inhibition of wild type HIV1 reverse transcriptase by [3H]dTTP poly(rA)/oligo(dT) incorporation at 400 uM. The method, boiled down:
as §1

Assay [13] has as its system Human immunodeficiency virus 1. Put plainly: Antiviral activity against wild type HIV1 NL4-3 infected MT4 cells by MTT method at 2.3 uM. Type of assay: functional. Particulars: Human immunodeficiency virus 1, NL4-3, MT4. The method, boiled down:
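MT-4 cells infected with HIV-1 NL4-3 and exposed to drug. Viable cells measured by MTT assay at day 5 post-infection. Result given as percent inhibition of HIV-induced cell death at the stated micromolar concentration. Mean of at least two experiments.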

In assay [14] the test system is MT4. Description: Cytotoxicity against MT4 cells by MTT method at 11 uM. It counts as functional, Homo sapiens.
Assay [15] concerns Human immunodeficiency virus 1. Description: Antiviral activity against HIV1 IRLL98 mutant strain infected MT4 cells by MTT method at 11 uM. It counts as functional. Particulars: Human immunodeficiency virus 1, IRLL98, MT4. The method, boiled down: as §2

As for `Cc1c(O)nc(SCc2ccc(C(C)C)cc2)nc1Cc1c(F)cccc1F`, the ID50 result in assay [1] and in assay [7] was “inactive” each time. Besides, the EC50 (commonly the concentration that produces a half-maximal response) in assay [2] was 580 nM; in [4], greater than 62 µM; in assay [6] it was 16 µM. Besides, the inhibition (commonly the drop in the measured response relative to a control, in per cent) at 62 µM in [3] stood at 33%. In addition, the CC50 (commonly the concentration that lowers cell viability or growth by half) with MT4 [5] is greater than 62 µM. Also, the ID50 in [8] is 3 µM.

For `COc1ccc(CS(=O)(=O)c2nc(O)c(C)c(Cc3c(Cl)cccc3Cl)n2)cc1`, the EC50 was greater than 2800 nM in [2], greater than 2.8 µM in [10], greater than 2.8 µM in assay [4] and greater than 2.8 µM in assay [6]. The ID50 in [9] was 10 µM; in assay [11] it was 27 µM; in assay [8], 0.006 µM. In the assay with MT4 [5], half-maximal cytotoxicity (CC50) was put at 2.8 µM.

`COc1ccc(CCCSc2nc(O)c(C)c(Cc3c(Cl)cccc3Cl)n2)cc1`: the EC50 is 0.44 nM in [2], greater than 1 µM in assay [10], greater than 1 µM in assay [4] and 0.11 µM in assay [6]. The ID50 in assay [9] was 0.5 µM; in assay [11], 0.3 µM; in assay [8], 0.037 µM. This molecule had a CC50 in the assay on MT4 [5] of 1 µM.

For `Cc1c(O)nc(SCc2ccc(C(C)C)cc2)nc1Cc1c(Cl)cccc1Cl`, the ID50 result in assay [1], in [12] and in assay [7] was “inactive” throughout. Besides, the figures for the EC50 in [10], in [4] and in assay [6] were greater than 58 µM, greater than 58 µM and greater than 57 µM, respectively. This molecule gave an inhibition at 2.3 µM in assay [13] of 35%. The Activity with MT4 [14] is 45%.

Consider `Cc1ccnc2c1NC(=O)c1cccnc1N2C1CC1` [NEVIRAPINE], for which the EC50 is 52 nM in assay [2], 3.9 µM in assay [10], greater than 7.5 µM in [4] and greater than 7.5 µM in assay [6]. The ID50 in [9] stood at 8 µM; in assay [11], 20 µM. The CC50 in the assay on MT4 [5] was greater than 7.5 µM.

In the case of `Cc1c(O)nc(SCc2cccc(Cl)c2)nc1Cc1c(Cl)cccc1Cl`, the EC50 is 310 nM in assay [2], greater than 59 µM in assay [10], greater than 59 µM in [4] and 4.8 µM in assay [6]. In addition, the ID50 in [9] worked out at 400 µM; in assay [11], 400 µM; in assay [8] it was 2.3 µM. This molecule came in with a CC50 in the assay on MT4 [5] greater than 59 µM.

Regarding `COc1ccc(CSc2nc(Cc3c(Cl)cccc3Cl)c(C)c(=O)[nH]2)cc1`, the EC50 is 7 nM in assay [2], 4.7 µM in assay [10], greater than 32 µM in [4] and 0.047 µM in assay [6]. Further, the ID50 came to 102 µM in assay [9], 150 µM in [11] and 0.004 µM in assay [8]. In the assay on MT4 [5], this molecule yielded a CC50 of 32 µM.

With `Cc1c(O)nc(SCc2ccc([N+](=O)[O-])cc2)nc1Cc1c(Cl)cccc1Cl`, the results for the EC50 in [2], in [10] and in assay [6] were 790 nM, 11 µM and 3.3 µM, respectively. The ID50 in [9] was 0.12 µM; in assay [11], 0.22 µM; in assay [8] it was 0.009 µM. The Inhibition (commonly the percentage by which the read-out fell short of the control) in assay [4] is listed as 31%. In the assay with MT4 [5], the CC50 was greater than 58 µM.

Turning to `Cc1c(O)nc(S(=O)(=O)Cc2ccc([N+](=O)[O-])cc2)nc1Cc1c(Cl)cccc1Cl`, the ID50 entry in [1], in assay [12] and in [7] was “inactive” throughout. Moreover, the EC50 in assay [2] was greater than 53000 nM; in assay [10], greater than 53 µM; in assay [4], greater than 53 µM; in assay [6], greater than 53 µM. The molecule further came in with a cytotoxic concentration (CC50) in the assay with MT4 [5] greater than 53 µM.

Take `COc1ccc(CCSc2nc(Cc3c(Cl)cccc3Cl)c(C)c(=O)[nH]2)cc1`: the EC50 in assay [2] is less than 0.14 nM; in [10] it was 0.87 µM; in assay [4], 6.9 µM; in assay [6], 0.00022 µM. Also, the ID50 in [9] was 3.2 µM; in assay [11], 1.5 µM; in assay [8], 0.026 µM. In the assay with MT4 [5], this molecule came in with a CC50 greater than 57 µM.

Turning to `Cc1c(O)nc(SCc2ccc(O)cc2)nc1Cc1c(Cl)cccc1Cl`, the ID50 result in assay [1], in assay [12] and in assay [7] was “inactive” in each case. The EC50 was greater than 41000 nM in assay [2], greater than 41 µM in assay [10], greater than 41 µM in assay [4] and greater than 41 µM in assay [6]. The CC50 in the assay with MT4 [5] is 41 µM.

Regarding `CCCCOc1ccc(CSc2nc(O)c(C)c(Cc3c(Cl)cccc3Cl)n2)cc1`, the ID50 result in [1] and in assay [7] was “inactive” in each case. The EC50 in assay [2] is greater than 3100 nM; in assay [10] it was greater than 3.1 µM; in assay [4], greater than 3.1 µM. In assay [15], this molecule gave an inhibition at 11 µM of 34%. This molecule came in with a CC50 in the assay on MT4 [5] of 3.1 µM. In assay [8], this molecule showed an ID50 of 2.8 µM.
